Measured values from ChEMBL document CHEMBL4431355, “Design and synthesis of benzylpiperidine inhibitors targeting the menin-MLL1 interface” (Bioorg Med Chem Lett, 2016).

Legend:
[1] = target: Menin/Histone-lysine N-methyltransferase MLL (Homo sapiens, UniProt O00255); test: Inhibition of human recombinant full length menin/MLL1 (unknown origin) interaction using Ac-SRWRFPARPGTGRR-Ahx-Ahx-K-FAM as substrate after 15 mins by fluorescence polarization binding assay; type: protein assay
MV4-11 = test: Antiproliferative activity against human MV4-11 cells expressing MLL-AF4 after 7 days by MTS assay; type: functional, cell-based; details: for IC50: MV4-11, 168 h
Outline: (§1)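 Cells exposed to compounds for 7 days in a proliferation assay. IC50 is given as mean ± SD of triplicate determinations. K562 cells were tested up to 20 μM.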

K562 = test: Antiproliferative activity against human K562 cells after 7 days by MTS assay; type: functional, cell-based; details: K562, 168 h; outline: as §1
[2] = target: T1, Menin/Histone-lysine N-methyltransferase MLL (Homo sapiens) (UniProt O00255+Q03164); test: Inhibition of menin/MLL1 interaction in human MV4-11 cells assessed as reduction in HOXA9 mRNA level after 6 days by qRT-PCR analysis; type: cell-based
Outline: (§2)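 MV-4-11 cells incubated with compound for 6 days. HOXA9 expression measured by quantitative real-time PCR, normalized to β-actin and expressed relative to DMSO-treated cells. Triplicate means ± SD; experiment repeated 3 times.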

[3] = target: T1, Menin/Histone-lysine N-methyltransferase MLL (Homo sapiens); test: Inhibition of human recombinant full length menin/MLL1 (unknown origin) interaction using Ac-SRWRFPARPGTGRR-Ahx-Ahx-K-FAM as substrate at 20 uM after 15 mins by fluorescence polarization binding assay; type: protein assay
[4] = target: T1, Menin/Histone-lysine N-methyltransferase MLL (Homo sapiens); test: Inhibition of menin/MLL1 interaction in human MV4-11 cells assessed as reduction in HOXA9 mRNA level at 10 uM after 6 days by qRT-PCR analysis relative to control; type: cell-based; outline: as §2

Sequence of Menin/Histone-lysine N-methyltransferase MLL (O00255 whole entry): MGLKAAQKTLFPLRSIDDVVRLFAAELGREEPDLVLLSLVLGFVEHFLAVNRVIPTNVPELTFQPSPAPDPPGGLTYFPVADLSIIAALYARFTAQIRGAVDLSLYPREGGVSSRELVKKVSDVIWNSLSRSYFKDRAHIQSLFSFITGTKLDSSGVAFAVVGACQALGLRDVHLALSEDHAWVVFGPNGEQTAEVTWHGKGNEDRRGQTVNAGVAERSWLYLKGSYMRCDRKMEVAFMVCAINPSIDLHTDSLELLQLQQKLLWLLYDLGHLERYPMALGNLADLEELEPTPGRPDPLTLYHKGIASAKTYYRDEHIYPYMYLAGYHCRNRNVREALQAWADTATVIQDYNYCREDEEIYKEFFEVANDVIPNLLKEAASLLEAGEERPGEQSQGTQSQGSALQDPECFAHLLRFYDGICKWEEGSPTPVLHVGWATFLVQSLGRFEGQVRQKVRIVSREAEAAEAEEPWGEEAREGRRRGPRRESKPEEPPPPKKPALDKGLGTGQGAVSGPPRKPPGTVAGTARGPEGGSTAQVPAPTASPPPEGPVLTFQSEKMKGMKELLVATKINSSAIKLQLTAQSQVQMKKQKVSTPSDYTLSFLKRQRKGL
Sequence of Menin/Histone-lysine N-methyltransferase MLL (Q03164 1-2718 partner limits assumed): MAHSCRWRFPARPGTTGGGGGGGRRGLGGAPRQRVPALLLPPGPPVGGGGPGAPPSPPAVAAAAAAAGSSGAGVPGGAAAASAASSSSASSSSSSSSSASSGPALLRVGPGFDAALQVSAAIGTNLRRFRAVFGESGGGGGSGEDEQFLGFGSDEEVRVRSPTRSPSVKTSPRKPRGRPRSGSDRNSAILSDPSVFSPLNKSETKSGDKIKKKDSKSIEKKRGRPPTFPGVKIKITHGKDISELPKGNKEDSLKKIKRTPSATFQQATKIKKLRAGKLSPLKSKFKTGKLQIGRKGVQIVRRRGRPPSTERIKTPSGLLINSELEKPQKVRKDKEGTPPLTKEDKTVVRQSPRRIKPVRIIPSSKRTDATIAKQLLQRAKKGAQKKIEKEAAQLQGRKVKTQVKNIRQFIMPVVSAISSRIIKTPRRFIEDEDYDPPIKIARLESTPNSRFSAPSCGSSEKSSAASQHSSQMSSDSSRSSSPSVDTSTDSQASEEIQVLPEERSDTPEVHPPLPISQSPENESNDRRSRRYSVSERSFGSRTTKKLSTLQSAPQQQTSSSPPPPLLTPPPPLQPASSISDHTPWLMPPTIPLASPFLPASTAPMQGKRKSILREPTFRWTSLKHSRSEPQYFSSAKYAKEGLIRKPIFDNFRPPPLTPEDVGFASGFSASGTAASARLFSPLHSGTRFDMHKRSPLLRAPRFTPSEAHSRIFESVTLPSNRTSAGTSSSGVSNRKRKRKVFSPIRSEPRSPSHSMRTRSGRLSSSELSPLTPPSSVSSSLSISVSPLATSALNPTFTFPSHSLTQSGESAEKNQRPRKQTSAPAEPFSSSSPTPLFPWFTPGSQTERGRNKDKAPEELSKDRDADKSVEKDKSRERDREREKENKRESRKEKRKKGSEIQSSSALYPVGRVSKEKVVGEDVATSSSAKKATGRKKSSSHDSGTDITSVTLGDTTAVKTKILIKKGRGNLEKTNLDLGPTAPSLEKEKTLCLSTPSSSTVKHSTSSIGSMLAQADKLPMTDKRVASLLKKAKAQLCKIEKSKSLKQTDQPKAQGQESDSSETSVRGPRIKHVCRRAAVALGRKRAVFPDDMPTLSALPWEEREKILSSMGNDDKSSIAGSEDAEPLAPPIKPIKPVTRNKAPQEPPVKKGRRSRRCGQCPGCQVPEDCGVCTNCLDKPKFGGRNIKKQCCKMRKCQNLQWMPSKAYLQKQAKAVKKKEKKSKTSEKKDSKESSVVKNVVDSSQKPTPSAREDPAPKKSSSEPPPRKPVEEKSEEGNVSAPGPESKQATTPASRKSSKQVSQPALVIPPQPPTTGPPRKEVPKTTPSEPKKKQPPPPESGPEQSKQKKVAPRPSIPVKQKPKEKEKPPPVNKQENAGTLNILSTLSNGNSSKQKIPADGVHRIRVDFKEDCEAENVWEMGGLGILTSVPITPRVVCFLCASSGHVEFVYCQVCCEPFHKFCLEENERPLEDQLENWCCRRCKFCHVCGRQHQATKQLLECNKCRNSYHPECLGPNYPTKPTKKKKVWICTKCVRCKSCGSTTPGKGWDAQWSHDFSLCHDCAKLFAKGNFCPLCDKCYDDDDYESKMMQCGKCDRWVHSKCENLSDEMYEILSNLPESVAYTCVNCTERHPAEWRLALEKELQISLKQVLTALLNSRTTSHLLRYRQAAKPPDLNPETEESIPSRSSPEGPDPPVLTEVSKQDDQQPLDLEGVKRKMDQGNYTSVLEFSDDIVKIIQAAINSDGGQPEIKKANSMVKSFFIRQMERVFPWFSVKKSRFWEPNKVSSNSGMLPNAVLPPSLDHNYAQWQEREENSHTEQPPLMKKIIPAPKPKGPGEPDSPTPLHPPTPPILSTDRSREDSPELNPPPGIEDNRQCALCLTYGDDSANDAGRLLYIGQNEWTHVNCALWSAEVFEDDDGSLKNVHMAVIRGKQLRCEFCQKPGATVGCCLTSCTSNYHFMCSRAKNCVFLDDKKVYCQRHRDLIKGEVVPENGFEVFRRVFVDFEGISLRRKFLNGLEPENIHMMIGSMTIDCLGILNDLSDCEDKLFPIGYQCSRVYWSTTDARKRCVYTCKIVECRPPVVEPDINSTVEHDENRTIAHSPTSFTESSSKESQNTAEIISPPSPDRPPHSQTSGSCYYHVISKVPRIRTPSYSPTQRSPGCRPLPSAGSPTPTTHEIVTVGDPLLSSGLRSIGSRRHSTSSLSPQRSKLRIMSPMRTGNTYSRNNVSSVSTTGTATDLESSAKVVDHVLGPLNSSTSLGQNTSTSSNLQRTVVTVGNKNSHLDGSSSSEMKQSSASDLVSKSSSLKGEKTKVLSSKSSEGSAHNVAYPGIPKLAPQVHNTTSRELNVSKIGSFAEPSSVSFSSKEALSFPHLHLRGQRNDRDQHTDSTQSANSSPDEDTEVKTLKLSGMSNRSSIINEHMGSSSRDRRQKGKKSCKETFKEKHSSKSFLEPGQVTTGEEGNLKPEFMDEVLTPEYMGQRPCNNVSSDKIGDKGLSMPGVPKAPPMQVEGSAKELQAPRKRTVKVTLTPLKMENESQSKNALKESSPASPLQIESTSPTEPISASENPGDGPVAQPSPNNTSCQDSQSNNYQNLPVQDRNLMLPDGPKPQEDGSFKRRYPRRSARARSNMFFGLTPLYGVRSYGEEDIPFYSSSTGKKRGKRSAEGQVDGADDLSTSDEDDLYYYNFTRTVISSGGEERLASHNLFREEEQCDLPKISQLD
Sequence of Menin/Histone-lysine N-methyltransferase MLL (Q03164 2719-3969 partner limits assumed): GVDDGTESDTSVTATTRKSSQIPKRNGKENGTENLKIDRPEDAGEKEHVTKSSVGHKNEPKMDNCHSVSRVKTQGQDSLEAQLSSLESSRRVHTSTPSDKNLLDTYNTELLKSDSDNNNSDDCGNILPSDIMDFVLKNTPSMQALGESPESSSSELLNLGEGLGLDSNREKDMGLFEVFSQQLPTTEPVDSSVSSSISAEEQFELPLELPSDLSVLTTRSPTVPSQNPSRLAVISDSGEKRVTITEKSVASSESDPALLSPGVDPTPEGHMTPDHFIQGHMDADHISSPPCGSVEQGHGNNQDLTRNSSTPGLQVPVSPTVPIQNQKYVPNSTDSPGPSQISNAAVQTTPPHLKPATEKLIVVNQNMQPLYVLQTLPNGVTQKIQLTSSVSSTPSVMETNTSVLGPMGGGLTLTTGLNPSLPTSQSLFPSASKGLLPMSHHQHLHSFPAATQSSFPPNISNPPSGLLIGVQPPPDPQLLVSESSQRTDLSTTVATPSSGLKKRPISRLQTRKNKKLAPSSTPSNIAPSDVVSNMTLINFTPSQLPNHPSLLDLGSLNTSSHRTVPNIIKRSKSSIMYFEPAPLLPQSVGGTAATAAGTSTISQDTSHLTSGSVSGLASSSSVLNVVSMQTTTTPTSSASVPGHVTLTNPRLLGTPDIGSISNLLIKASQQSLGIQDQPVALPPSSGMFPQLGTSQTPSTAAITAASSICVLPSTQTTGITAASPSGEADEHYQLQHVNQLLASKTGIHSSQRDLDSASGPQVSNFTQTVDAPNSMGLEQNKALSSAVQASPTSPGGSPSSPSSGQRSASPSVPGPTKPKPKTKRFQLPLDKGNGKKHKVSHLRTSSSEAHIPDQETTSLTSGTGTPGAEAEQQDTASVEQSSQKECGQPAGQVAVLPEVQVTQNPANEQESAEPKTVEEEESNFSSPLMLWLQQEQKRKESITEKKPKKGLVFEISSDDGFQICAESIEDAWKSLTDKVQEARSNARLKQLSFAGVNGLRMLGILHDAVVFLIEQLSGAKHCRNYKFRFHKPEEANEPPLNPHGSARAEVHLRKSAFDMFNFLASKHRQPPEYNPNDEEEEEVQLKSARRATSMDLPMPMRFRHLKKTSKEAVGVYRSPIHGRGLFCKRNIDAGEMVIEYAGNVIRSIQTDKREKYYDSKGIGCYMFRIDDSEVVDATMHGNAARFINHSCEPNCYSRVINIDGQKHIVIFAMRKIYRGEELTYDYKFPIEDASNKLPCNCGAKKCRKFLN
T1 sequence (O00255 whole entry): as the sequence (O00255 whole entry) above
T1 sequence (Q03164 1-2718 partner limits assumed): as the sequence (Q03164 1-2718 partner limits assumed) above
T1 sequence (Q03164 2719-3969 partner limits assumed): as the sequence (Q03164 2719-3969 partner limits assumed) above

| SMILES | IC50 [1] | IC50 (MV4-11) | IC50 (K562) | also measured |
| --- | --- | --- | --- | --- |
| NCCCOc1cccc(CN2CCC(Nc3ncnc4sc(CC(F)(F)F)cc34)CC2)c1 | 670 nM | 390 nM | > 20000 nM | Activity (MV4-11): Dose-dependent effect; inhibition [2]: Dose-dependent effect |
| Nc1cccc(CN2CCC(Nc3ncnc4sc(CC(F)(F)F)cc34)CC2)c1 | 1260 nM |  |  |  |
| CN(C)CCCOc1cccc(CN2CCC(Nc3ncnc4sc(CC(F)(F)F)cc34)CC2)c1 | 7350 nM |  |  |  |
| FC(F)(F)Cc1cc2c(NC3CCN(Cc4ccncc4)CC3)ncnc2s1 | 2700 nM |  |  |  |
| FC(F)(F)Cc1cc2c(Nc3ccc(Cc4ccccc4)cc3)ncnc2s1 |  |  |  | inhibition [3]: 2% |
| FC(F)(F)Cc1cc2c(NC3CCN(Cc4ccco4)CC3)ncnc2s1 | 4690 nM |  |  |  |
| FC(F)(F)Cc1cc2c(NC3CCN(Cc4ccccc4)CC3)ncnc2s1 | 470 nM | 1020 nM | > 20000 nM | Activity (MV4-11): Dose-dependent effect |
| Fc1ccc(CN2CCC(CNc3ncnc4sc(CC(F)(F)F)cc34)CC2)cc1 | 1170 nM | 2980 nM | > 20000 nM |  |
| N#Cc1ccc(OCCCN2CCN(c3ncnc4sc(CC(F)(F)F)cc34)CC2)cc1 | 430 nM | 1020 nM | 9120 nM | Activity (MV4-11): Dose-dependent effect |
| NCCOc1cccc(CN2CCC(Nc3ncnc4sc(CC(F)(F)F)cc34)CC2)c1 | 1220 nM | 4150 nM | > 20000 nM |  |
| FC(F)(F)Cc1cc2c(NCC3CCN(Cc4ccc(C(F)(F)F)cc4)CC3)ncnc2s1 |  |  |  | inhibition [3]: 18.5% |
| FC(F)(F)Cc1cc2c(NC3CCN(Cc4cccc(OC5CCNCC5)c4)CC3)ncnc2s1 | 13400 nM |  |  |  |
| FC(F)(F)Cc1cc2c(NC3CCN(Cc4cccc5ccccc45)CC3)ncnc2s1 |  |  |  | inhibition [3]: 2.4% |
| FC(F)(F)Cc1cc2c(NC3CCN(Cc4ccc(C(F)(F)F)cc4)CC3)ncnc2s1 |  |  |  | inhibition [3]: -2.5% |
| FC(F)(F)Cc1cc2c(NC3CCN(Cc4ccc5ccccc5c4)CC3)ncnc2s1 |  |  |  | inhibition [3]: 15.6% |
| N#Cc1ccc(OCCN2CCN(c3ncnc4sc(CC(F)(F)F)cc34)CC2)cc1 | > 20000 nM |  |  |  |
| FC(F)(F)Cc1cc2c(NC3CCNCC3)ncnc2s1 | 32800 nM |  |  |  |
| FC(F)(F)Cc1cc2c(NCC3CCN(Cc4ccccc4)CC3)ncnc2s1 | 2240 nM | 2330 nM | > 20000 nM |  |
| O=[N+]([O-])c1cccc(CN2CCC(Nc3ncnc4sc(CC(F)(F)F)cc34)CC2)c1 |  |  |  | inhibition [3]: 43% |

| SMILES | IC50 [1] | IC50 (MV4-11) | IC50 (K562) | also measured |
| --- | --- | --- | --- | --- |
| COc1ccc(CN2CCC(CNc3ncnc4sc(CC(F)(F)F)cc34)CC2)cc1 | 1070 nM | 1280 nM | > 20000 nM |  |
| CN(C)CCOc1cccc(CN2CCC(Nc3ncnc4sc(CC(F)(F)F)cc34)CC2)c1 | 780 nM | 3490 nM | > 20000 nM |  |
| Fc1ccc(CN2CCC(Nc3ncnc4sc(CC(F)(F)F)cc34)CC2)cc1 | 2000 nM | 6320 nM | > 20000 nM |  |
| N#Cc1ccc(CN2CCC(Nc3ncnc4sc(CC(F)(F)F)cc34)CC2)cc1 |  |  |  | inhibition [3]: 25% |
| FC(F)(F)Cc1cc2c(NC3CCN(CCc4ccccc4)CC3)ncnc2s1 | 1800 nM |  |  |  |
| COc1ccc(CN2CCC(Nc3ncnc4sc(CC(F)(F)F)cc34)CC2)cc1 | 640 nM | 2420 nM | > 20000 nM |  |
| FC(F)(F)Cc1cc2c(NC3CCN(Cc4ccsc4)CC3)ncnc2s1 | 220 nM | 790 nM | > 20000 nM | Activity (MV4-11): Dose-dependent effect; inhibition [2]: Dose-dependent effect; inhibition [4]: 70% |
| FC(F)(F)Cc1cc2c(NC3CCN(Cc4ccc(-c5ccccc5)cc4)CC3)ncnc2s1 |  |  |  | inhibition [3]: 4.6% |
| CNCCCOc1cccc(CN2CCC(Nc3ncnc4sc(CC(F)(F)F)cc34)CC2)c1 | 1120 nM | 1650 nM | 9510 nM |  |
| N#Cc1ccc(NCCN2CCN(c3ncnc4sc(CC(F)(F)F)cc34)CC2)cc1 | > 20000 nM |  |  |  |
| FC(F)(F)Cc1cc2c(NC3CCN(CC4CC4)CC3)ncnc2s1 | 770 nM | 6490 nM | > 20000 nM |  |
| CN1CCC(Oc2cccc(CN3CCC(Nc4ncnc5sc(CC(F)(F)F)cc45)CC3)c2)CC1 | 2350 nM |  |  |  |
| C#CCN1CCC(Nc2ncnc3sc(CC(F)(F)F)cc23)CC1 |  |  |  | inhibition [3]: 31.3% |
| CCCN1CCC(Nc2ncnc3sc(CC(F)(F)F)cc23)CC1 | 5670 nM |  |  |  |
| N#Cc1ccc(NCCCN2CCN(c3ncnc4sc(CC(F)(F)F)cc34)CC2)cc1 | 1540 nM | 2690 nM | > 20000 nM |  |
| Cc1cccc(CN2CCC(CNc3ncnc4sc(CC(F)(F)F)cc34)CC2)c1 | 3800 nM |  |  |  |
| N#Cc1ccc(CN2CCC(CNc3ncnc4sc(CC(F)(F)F)cc34)CC2)cc1 |  |  |  | inhibition [3]: 33.4% |
| CC1(C)CN=C(N2CCN(c3ncnc4sc(CC(F)(F)F)cc34)CC2)S1 |  | 640 nM | > 20000 nM |  |
